One block for each compound: values may come before it.
Legend:
[1] = molecular target: T1, Serine/threonine-protein kinase B-raf (Homo sapiens, UniProt P15056, V600E); test: Inhibition of human B-Raf V600E mutant after 3 hrs
Outline: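 Radiometric assay using 20 nM B-Raf V600E. It measures phosphorylation of a biotinylated surrogate peptide by ³³P-ATP in 50 mM HEPES pH 7.5 with 10 mM DTT and 50 mM MnCl₂ at 30 °C for 3 h. The reaction is stopped with 100 mM EDTA, captured 2 h on a streptavidin FlashPlate and scintillation-counted.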

[2] = molecular target: T1, Serine/threonine-protein kinase B-raf; test: Inhibition of B-Raf V600E mutant-mediated ERK phosphorylation in human A375 cells after 3 hrs by immunoblotting method; format: cell-based, A-375; details: in the assay text read “whole cell ELISA” for “immunoblotting method”
Outline: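 A375 (B-Raf V600E) cells are seeded overnight, then exposed to inhibitors for 3 h at 37 °C. Cells are fixed, permeabilized and blocked overnight. They are probed 1 h with anti-phospho-ERK antibody, then with HRP-linked reagent. The TMB substrate is read as optical density at 650 nm.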

[3] = molecular target: T2, Receptor-type tyrosine-protein kinase FLT3 (Homo sapiens, UniProt P36888); test: Inhibition of FLT3
T2 sequence (P36888 whole entry): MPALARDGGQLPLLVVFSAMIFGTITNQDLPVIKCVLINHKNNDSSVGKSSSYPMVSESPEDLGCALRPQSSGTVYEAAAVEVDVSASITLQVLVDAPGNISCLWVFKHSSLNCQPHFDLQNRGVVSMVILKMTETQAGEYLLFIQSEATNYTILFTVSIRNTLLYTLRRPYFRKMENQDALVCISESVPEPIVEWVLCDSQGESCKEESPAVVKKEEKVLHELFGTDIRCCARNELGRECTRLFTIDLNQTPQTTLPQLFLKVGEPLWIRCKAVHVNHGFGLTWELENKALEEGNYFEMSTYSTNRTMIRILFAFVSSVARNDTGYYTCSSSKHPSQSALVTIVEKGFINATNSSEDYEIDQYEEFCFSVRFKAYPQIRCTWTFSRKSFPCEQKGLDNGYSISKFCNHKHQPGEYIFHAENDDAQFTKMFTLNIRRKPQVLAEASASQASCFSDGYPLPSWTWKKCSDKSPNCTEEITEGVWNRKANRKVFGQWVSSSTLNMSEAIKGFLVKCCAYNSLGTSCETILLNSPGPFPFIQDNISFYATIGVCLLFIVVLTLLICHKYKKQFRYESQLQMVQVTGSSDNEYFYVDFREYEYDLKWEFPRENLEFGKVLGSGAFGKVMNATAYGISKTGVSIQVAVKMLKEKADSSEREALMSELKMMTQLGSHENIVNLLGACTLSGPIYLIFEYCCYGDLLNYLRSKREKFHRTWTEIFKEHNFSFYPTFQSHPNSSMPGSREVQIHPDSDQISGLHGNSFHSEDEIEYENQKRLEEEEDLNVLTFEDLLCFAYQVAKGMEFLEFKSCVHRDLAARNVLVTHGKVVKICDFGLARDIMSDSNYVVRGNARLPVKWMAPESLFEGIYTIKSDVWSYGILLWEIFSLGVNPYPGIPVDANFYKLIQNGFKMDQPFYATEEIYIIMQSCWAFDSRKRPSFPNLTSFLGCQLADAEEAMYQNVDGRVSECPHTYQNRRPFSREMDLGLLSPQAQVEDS

[4] = molecular target: Macrophage colony-stimulating factor 1 receptor (Homo sapiens, UniProt P07333); test: Inhibition of CSF1R
[5] = molecular target: RAC-beta serine/threonine-protein kinase (Homo sapiens, UniProt P31751); test: Inhibition of AKT2
[6] = molecular target: Fibroblast growth factor receptor 1 (Homo sapiens, UniProt P11362); test: Inhibition of FGFR1
[7] = molecular target: Vascular endothelial growth factor receptor 2 (Homo sapiens, UniProt P35968); test: Inhibition of KDR
[8] = molecular target: Mast/stem cell growth factor receptor Kit (Homo sapiens, UniProt P10721); test: Inhibition of KIT2
Homo sapiens = species on record: Homo sapiens; test: Selectivity ratio of IC50 for wild type human B-Raf to IC50 for human B-Raf V600E mutant
[9] = Inhibition of CAMK2
[10] = molecular target: Cyclin-dependent kinase 1 (Homo sapiens, UniProt P06493); test: Inhibition of CDK1
[11] = molecular target: Cyclin-dependent kinase 2 (Homo sapiens, UniProt P24941); test: Inhibition of CDK2
[12] = molecular target: T3, Serine/threonine-protein kinase Chk1 (Homo sapiens, UniProt O14757); test: Inhibition of Chk1
T3 sequence (O14757 whole entry): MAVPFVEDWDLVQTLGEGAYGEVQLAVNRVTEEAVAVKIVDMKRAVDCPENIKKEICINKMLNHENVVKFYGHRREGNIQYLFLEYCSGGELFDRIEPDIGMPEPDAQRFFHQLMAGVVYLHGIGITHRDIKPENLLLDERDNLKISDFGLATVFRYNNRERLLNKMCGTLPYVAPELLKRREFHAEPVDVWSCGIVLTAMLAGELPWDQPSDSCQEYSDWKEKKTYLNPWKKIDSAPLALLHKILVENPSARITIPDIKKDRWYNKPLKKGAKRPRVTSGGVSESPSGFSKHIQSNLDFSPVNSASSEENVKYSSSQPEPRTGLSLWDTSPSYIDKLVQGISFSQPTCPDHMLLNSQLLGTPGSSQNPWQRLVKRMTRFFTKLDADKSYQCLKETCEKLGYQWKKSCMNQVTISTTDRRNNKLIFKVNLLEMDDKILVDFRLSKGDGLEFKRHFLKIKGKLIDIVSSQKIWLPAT

[13] = molecular target: Serine/threonine-protein kinase Chk2 (Homo sapiens, UniProt O96017); test: Inhibition of Chk2
[14] = Inhibition of CK2
[15] = Inhibition of PKA
[16] = molecular target: Tyrosine-protein kinase Lck (Homo sapiens) (UniProt P06239); test: Inhibition of LCK

T1 sequence (P15056 2-766 V600E limits assumed): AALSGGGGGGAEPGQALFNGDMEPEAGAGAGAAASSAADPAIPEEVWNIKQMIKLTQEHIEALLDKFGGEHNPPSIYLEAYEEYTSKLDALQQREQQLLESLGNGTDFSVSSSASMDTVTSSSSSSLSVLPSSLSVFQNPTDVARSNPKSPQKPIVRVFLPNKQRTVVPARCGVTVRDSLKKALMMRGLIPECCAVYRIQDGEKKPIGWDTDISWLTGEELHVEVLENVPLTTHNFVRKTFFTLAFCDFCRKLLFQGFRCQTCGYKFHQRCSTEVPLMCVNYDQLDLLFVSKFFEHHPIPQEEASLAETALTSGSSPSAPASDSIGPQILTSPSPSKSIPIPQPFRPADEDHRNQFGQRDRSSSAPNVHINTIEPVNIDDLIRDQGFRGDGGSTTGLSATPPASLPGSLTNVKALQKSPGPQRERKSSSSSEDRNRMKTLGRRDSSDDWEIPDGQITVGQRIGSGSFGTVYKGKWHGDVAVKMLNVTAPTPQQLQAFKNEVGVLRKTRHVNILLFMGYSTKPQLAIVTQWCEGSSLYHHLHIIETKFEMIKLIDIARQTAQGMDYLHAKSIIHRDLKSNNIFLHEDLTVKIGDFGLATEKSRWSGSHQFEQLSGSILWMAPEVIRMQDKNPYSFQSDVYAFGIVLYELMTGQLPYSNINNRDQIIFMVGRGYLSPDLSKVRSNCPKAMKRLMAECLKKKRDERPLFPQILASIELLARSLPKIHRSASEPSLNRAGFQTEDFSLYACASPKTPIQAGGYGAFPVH
Chain of Macrophage colony-stimulating factor 1 receptor (P07333 whole entry): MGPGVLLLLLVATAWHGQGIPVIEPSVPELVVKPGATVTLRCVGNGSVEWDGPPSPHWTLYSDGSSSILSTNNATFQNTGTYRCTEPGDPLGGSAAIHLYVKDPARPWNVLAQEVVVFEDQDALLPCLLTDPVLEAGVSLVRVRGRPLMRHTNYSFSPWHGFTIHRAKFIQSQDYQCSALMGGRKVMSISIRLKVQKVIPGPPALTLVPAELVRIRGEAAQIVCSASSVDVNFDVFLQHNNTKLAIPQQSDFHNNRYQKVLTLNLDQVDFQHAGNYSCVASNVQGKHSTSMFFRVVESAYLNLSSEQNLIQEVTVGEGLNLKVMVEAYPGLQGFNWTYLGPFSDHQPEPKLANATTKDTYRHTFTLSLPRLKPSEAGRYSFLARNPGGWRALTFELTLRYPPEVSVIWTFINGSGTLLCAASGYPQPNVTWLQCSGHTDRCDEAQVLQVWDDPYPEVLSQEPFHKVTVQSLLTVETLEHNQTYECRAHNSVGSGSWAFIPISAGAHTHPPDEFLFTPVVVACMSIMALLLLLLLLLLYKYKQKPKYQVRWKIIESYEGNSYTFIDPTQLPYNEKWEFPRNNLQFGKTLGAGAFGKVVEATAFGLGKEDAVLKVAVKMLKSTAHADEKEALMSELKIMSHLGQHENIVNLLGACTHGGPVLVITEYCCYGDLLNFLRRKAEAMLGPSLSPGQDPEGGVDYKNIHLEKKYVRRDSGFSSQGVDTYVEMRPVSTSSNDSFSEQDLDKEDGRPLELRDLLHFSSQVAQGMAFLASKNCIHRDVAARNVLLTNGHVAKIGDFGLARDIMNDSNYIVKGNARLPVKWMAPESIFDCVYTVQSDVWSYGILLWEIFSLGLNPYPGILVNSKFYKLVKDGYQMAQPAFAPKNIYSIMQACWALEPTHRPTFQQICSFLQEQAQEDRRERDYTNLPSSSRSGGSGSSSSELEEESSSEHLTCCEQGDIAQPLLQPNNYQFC
Chain of Fibroblast growth factor receptor 1 (P11362 whole entry): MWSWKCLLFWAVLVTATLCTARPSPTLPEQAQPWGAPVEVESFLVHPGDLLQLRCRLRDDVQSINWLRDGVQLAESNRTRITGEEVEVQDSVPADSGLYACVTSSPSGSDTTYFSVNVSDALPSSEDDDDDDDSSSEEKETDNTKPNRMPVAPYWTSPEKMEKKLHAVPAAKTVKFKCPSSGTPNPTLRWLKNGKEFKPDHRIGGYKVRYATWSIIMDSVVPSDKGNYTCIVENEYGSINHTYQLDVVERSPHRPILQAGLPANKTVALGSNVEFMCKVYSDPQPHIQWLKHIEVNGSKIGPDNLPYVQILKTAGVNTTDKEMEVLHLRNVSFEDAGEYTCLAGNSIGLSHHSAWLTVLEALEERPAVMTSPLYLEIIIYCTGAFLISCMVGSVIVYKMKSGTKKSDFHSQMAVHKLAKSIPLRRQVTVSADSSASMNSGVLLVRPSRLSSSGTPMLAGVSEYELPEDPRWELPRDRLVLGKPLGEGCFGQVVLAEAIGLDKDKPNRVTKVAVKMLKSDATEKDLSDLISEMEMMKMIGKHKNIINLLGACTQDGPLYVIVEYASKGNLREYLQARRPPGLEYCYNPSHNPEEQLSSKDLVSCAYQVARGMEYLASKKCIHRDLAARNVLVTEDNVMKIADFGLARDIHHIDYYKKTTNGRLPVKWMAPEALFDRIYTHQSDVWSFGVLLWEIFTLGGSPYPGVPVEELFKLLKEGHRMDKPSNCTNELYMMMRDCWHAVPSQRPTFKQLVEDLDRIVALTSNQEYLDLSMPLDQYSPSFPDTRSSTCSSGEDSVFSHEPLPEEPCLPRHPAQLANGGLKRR
Chain of Mast/stem cell growth factor receptor Kit (P10721 whole entry): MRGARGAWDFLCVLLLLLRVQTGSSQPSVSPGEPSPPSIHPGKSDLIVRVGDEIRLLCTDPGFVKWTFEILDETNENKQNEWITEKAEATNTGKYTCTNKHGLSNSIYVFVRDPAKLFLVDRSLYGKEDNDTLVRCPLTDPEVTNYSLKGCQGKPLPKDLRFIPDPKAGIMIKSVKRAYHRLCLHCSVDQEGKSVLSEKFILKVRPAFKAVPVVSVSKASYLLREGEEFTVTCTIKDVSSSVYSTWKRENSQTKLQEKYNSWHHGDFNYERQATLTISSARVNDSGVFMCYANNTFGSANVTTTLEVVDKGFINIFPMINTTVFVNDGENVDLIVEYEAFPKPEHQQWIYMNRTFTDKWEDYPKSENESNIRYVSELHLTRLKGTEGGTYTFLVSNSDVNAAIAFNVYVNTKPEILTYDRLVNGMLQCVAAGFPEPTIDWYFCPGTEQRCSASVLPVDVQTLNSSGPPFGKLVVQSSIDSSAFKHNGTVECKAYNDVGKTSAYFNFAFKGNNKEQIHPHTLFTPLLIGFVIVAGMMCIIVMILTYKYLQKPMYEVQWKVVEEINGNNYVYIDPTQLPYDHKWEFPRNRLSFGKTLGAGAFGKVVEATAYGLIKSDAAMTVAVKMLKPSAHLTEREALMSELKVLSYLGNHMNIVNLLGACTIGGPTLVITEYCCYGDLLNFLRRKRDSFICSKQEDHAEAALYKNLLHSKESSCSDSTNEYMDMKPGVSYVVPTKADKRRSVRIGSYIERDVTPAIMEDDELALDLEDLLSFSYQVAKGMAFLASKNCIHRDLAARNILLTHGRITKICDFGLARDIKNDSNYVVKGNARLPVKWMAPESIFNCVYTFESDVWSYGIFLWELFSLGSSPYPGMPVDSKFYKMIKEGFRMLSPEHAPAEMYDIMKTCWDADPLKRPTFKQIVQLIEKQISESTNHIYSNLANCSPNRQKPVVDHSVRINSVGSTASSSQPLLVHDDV
Chain of RAC-beta serine/threonine-protein kinase (P31751 whole entry): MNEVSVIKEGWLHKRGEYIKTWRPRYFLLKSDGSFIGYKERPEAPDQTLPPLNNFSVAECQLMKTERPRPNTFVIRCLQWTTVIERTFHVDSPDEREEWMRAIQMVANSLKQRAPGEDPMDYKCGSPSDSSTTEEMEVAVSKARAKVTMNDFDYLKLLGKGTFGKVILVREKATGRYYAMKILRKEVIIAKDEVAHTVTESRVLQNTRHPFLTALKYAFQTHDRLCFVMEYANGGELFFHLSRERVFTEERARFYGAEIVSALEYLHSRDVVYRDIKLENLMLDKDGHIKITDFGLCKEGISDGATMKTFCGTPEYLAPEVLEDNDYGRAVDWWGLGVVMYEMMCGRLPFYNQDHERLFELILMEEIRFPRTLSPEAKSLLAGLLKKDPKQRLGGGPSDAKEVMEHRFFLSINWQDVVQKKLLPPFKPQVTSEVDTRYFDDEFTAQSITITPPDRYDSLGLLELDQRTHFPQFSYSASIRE
Chain of Cyclin-dependent kinase 1 (P06493 whole entry): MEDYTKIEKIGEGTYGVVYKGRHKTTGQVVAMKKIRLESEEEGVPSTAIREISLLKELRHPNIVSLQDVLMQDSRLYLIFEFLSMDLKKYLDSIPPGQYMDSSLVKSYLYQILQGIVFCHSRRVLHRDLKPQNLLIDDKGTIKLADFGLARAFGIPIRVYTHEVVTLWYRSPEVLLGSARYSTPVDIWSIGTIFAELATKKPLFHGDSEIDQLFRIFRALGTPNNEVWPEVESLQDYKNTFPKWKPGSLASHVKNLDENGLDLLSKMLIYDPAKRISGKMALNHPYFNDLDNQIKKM
Chain of Serine/threonine-protein kinase Chk2 (O96017 whole entry): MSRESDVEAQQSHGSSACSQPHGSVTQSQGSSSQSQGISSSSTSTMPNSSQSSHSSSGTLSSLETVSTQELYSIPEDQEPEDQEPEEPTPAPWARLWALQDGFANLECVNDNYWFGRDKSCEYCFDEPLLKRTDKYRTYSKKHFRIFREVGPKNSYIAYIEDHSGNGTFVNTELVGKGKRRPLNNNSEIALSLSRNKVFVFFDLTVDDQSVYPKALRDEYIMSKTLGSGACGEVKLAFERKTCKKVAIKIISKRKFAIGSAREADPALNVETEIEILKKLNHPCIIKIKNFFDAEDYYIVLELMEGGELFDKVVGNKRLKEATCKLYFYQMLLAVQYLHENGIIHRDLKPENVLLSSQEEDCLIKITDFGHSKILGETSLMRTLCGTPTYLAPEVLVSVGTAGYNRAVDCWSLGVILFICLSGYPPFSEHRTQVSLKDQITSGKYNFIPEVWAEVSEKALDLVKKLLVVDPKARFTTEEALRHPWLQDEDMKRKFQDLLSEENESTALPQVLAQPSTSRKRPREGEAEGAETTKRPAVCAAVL

Compound: Cc1nc(-c2cnccn2)sc1C(=O)N1N=C(c2cccnc2)CC1c1ccccc1O (configuration not stated)
- IC50 [1]: 6.5 nM
- IC50 [2]: 710 nM

Compound: O=C(c1ccc(-c2cccnc2)s1)N1N=C(c2cccnc2)CC1c1ccccc1O (configuration not stated) [listing 1 of 2 here]
- IC50 [1]: 18.7 nM
- IC50 [2]: 180 nM

Compound: O=C(c1cc(-c2ccc3c(c2)OCCO3)n[nH]1)N1N=C(c2cccnc2)CC1c1ccccc1O (configuration not stated)
- IC50 [1]: 10.7 nM
- IC50 [2]: 240 nM

Compound: CCOc1cccc2cc(C(=O)N3N=C(c4cccnc4)CC3c3ccccc3O)oc12 (configuration not stated)
- IC50 [1]: 25.7 nM
- IC50 [2]: 3500 nM
- IC50 [3]: > 10000 nM
- IC50 [4]: > 10000 nM
- IC50 [5]: > 10000 nM
- IC50 [6]: > 10000 nM
- IC50 [7]: > 10000 nM
- IC50 [8]: > 10000 nM

Compound: O=C(c1ccc(-c2cccnc2)s1)N1N=C(c2cccnc2)CC1c1ccccc1O (configuration not stated) [listing 2 of 2 here]
- Ratio IC50 (Homo sapiens): < 2

Compound: Cc1ccc(-c2ccc(C(=O)N3N=C(c4cccnc4)CC3c3ccccc3O)o2)cc1 (configuration not stated)
- IC50 [1]: 58 nM
- IC50 [2]: 2400 nM

Compound: O=C(c1cncc(-c2cccs2)c1)N1N=C(c2cccnc2)CC1c1ccccc1O (configuration not stated)
- IC50 [1]: 260 nM
- IC50 [2]: > 10000 nM

Compound: O=C(c1ccc(F)c(C(F)(F)F)c1)N1N=C(c2cccnc2)CC1c1ccccc1O (configuration not stated)
- IC50 [1]: 200 nM
- IC50 [2]: 3800 nM

Compound: O=C(c1[nH]nc2c1CCC2)N1N=C(c2cccnc2)CC1c1ccccc1O (configuration not stated)
- IC50 [1]: 7 nM
- IC50 [2]: 350 nM

Compound: O=C(c1ccc(-c2ccc(Cl)cc2)s1)N1N=C(c2cccnc2)CC1c1ccccc1O (configuration not stated)
- IC50 [1]: 140 nM

Compound: O=C(c1cc(F)cc(C(F)(F)F)c1)N1N=C(c2cccnc2)CC1c1ccccc1O (configuration not stated)
- IC50 [1]: 110 nM
- IC50 [2]: 9500 nM

Compound: COc1ccc(-c2cc(C(=O)N3N=C(c4cccnc4)CC3c3ccccc3O)no2)cc1 (configuration not stated)
- IC50 [1]: 15.4 nM
- IC50 [2]: 460 nM

Compound: O=C(c1ccc(C(F)(F)F)c(F)c1)N1N=C(c2cccnc2)CC1c1ccccc1O (configuration not stated)
- IC50 [1]: 660 nM

Compound: O=C(c1cc2c(s1)CCC2)N1N=C(c2cccnc2)CC1c1ccccc1O (configuration not stated)
- IC50 [1]: 6.9 nM
- IC50 [2]: 920 nM

Now from value to compound:

- IC50 [1]: 9.1 nM
- IC50 [2]: 61 nM
Compound: O=C(c1cn2c(n1)sc1ccccc12)N1N=C(c2cccnc2)CC1c1ccccc1O (configuration not stated)

- IC50 [1]: 130 nM
Compound: O=C(c1ccc([N+](=O)[O-])o1)N1N=C(c2cccnc2)CC1c1ccccc1O (configuration not stated)

- IC50 [1]: 14.3 nM
- IC50 [2]: 130 nM
Compound: O=C(c1cc(-c2ccccc2O)on1)N1N=C(c2cccnc2)CC1c1ccccc1O (configuration not stated)

- IC50 [1]: 24.2 nM
- IC50 [2]: 1500 nM
- IC50 [3]: > 10000 nM
- IC50 [4]: > 10000 nM
- IC50 [5]: > 10000 nM
- IC50 [6]: > 10000 nM
- IC50 [7]: > 10000 nM
- IC50 [8]: > 10000 nM
- Ratio IC50 (Homo sapiens): < 2
Compound: O=C(c1cccs1)N1N=C(c2cccnc2)CC1c1ccccc1O (configuration not stated)

- IC50 [1]: 7.9 nM
- IC50 [2]: 1400 nM
- IC50 [3]: > 10000 nM
- IC50 [4]: > 10000 nM
- IC50 [5]: > 10000 nM
- IC50 [6]: > 10000 nM
- IC50 [7]: > 10000 nM
- IC50 [8]: > 10000 nM
Compound: O=C(c1ccc(Br)o1)N1N=C(c2cccnc2)CC1c1ccccc1O (configuration not stated)

- IC50 [1]: 37.9 nM
- IC50 [2]: 1300 nM
Compound: Cc1nc(-c2ccccc2)sc1C(=O)N1N=C(c2cccnc2)CC1c1ccccc1O (configuration not stated)

- IC50 [1]: 450 nM
Compound: N#Cc1ccccc1S(=O)(=O)N1N=C(c2cccnc2)CC1c1ccccc1O (configuration not stated)

- IC50 [3]: > 10000 nM
- IC50 [4]: > 10000 nM
- IC50 [6]: > 10000 nM
- IC50 [7]: > 10000 nM
- IC50 [8]: > 10000 nM
- IC50 [9]: > 10000 nM
- IC50 [10]: > 10000 nM
- IC50 [11]: > 10000 nM
- IC50 [12]: > 10000 nM
- IC50 [13]: > 10000 nM
- IC50 [14]: > 10000 nM
- IC50 [15]: > 10000 nM
- IC50 [16]: > 10000 nM
Compound: O=C(c1ccco1)N1N=C(c2cccnc2)CC1c1ccccc1O (configuration not stated)

- IC50 [1]: 22.6 nM
- IC50 [2]: 2000 nM
- IC50 [3]: > 10000 nM
- IC50 [4]: > 10000 nM
- IC50 [5]: > 10000 nM
- IC50 [6]: > 10000 nM
- IC50 [7]: > 10000 nM
- IC50 [8]: > 10000 nM
Compound: O=C(c1ccc[nH]1)N1N=C(c2cccnc2)CC1c1ccccc1O (configuration not stated)

From ChEMBL document CHEMBL1781905, “Discovery and optimization of N-acyl and N-aroylpyrazolines as B-Raf kinase inhibitors” (Bioorg Med Chem Lett, 2010)
